# Measured values from PubChem BioAssay.
# Active and inactive are the calls of the source.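 The calls were made as follows, unless noted: active = fluorescence slope after compound addition differing from the mean of all tested samples at 99.7% confidence, mostly higher but some lower; inactive = the rest.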
# Columns and labels:
# [1] = inhibitors of TNFa-induced NFkB p65 translocation, primary screen, imaging, HUVEC, MLSMR starter and 10KST1 sets (AID 438;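 active = inhibition above 20% together with a positive visual image hit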;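 also: compound added about 3h40 before a 20 min TNFalpha stimulation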;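 as to inhibition: signal is the nuclear over cytoplasmic p65 intensity ratio per well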); conditions: HUVEC TNFa-induced p65 nuclear translocation; cell count: measured here: nuclei count (cytotoxicity indicator), at 2.08 µM; inhibition: at 2 µM, stronger effect = higher value, 0% TNFa-plus-vehicle, 100% no-TNFa wells
# [2] = inhibitors of mutant huntingtin aggregation, primary screen, imaging, exon1htt(103Q)mCFP cells, high-content imaging (AID 483;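 active = visual image review flags a hit and inhibition of aggregation exceeds 20%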;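 also: compound exposure lasted 3 days before fixation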;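 as to nuclei count: percent of the per-plate median nuclei count of sample wells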); conditions: exon1htt(103Q)mCFP cell line, aggregate imaging, at 2 µM; inhibition of aggregation: stronger effect = higher value; nuclei count: measured here: cell count, toxicity
# [3] = inhibitors of E-selectin induction by TNFa, primary screen, imaging, HUVEC, immunofluorescence, MLSMR starter and 10KST1 sets (AID 487;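 active = visually confirmed hit in the image check and inhibition above 20%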;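 as to inhibition: signal is fraction of cell area covered by stained E-selectin grains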;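 as to nuclei count: 100% = median nuclei count of all wells on the same plate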); conditions: HUVEC TNFalpha-induced E-selectin immunofluorescence imaging, at 2 µM; inhibition: stronger effect = higher value; nuclei count: measured here: cell number, toxicity
# [4] = molecular target: Voltage-gated potassium channel subunit beta-2 (Rattus norvegicus) (UniProt P62483); assay: KvBeta enzyme negative modulators, primary screen, biochemical, NADPH fluorescence (AID 622;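 active = fluorescence slope higher than the sample average by over 3 SD, cut at about -0.22 in these data, passing the limit was not always enough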;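 also: slope of raw intensity against log time taken from 70 to 1610 s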); conditions: recombinant KvBeta, 4-cyanobenzaldehyde reduction, at 10 µM, stronger effect = higher value
# Chain of Voltage-gated potassium channel subunit beta-2 (Rattus norvegicus) (P62483 whole entry, looked up): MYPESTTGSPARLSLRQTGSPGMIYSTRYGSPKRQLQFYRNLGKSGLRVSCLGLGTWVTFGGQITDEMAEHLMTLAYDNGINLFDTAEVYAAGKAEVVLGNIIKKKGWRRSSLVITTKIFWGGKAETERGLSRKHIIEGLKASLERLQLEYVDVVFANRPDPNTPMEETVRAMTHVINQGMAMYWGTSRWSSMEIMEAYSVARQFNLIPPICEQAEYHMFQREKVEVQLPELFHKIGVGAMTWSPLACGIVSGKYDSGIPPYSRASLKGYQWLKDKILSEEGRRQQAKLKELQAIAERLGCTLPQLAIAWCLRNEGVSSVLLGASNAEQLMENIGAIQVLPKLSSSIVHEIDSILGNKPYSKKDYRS
# [5] = molecular target: Voltage-gated potassium channel subunit beta-2 (Rattus norvegicus) (UniProt P62483); assay: KvBeta positive modulators, primary screen, biochemical, NADPH fluorescence (AID 623;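 active = NADPH fluorescence slope more negative than the mean of all samples by about 3 SD, 99.7% confidence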;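 also: fluorescence intensity change per second fitted from 20 to 320 s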); conditions: Recombinant KvBeta, NADPH fluorescence decrease slope, 10 min; at 10 µM; stronger effect = lower value
# [6] = molecular target: Muscarinic acetylcholine receptor M4 (Homo sapiens) (UniProt P08173); assay: compounds altering M4/GIRK thallium flux, either direction, primary screen, M4 allosteric agonist project, cell-based, HEK293 M4/GIRK, BTC-AM (AID 625); conditions: at 10 µM, actives lie on both sides;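 also: thallium influx through GIRK channels coupled to M4 in HEK293 cells with BTC-AM dye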
# Chain of Muscarinic acetylcholine receptor M4 (Homo sapiens) (P08173 whole entry, looked up): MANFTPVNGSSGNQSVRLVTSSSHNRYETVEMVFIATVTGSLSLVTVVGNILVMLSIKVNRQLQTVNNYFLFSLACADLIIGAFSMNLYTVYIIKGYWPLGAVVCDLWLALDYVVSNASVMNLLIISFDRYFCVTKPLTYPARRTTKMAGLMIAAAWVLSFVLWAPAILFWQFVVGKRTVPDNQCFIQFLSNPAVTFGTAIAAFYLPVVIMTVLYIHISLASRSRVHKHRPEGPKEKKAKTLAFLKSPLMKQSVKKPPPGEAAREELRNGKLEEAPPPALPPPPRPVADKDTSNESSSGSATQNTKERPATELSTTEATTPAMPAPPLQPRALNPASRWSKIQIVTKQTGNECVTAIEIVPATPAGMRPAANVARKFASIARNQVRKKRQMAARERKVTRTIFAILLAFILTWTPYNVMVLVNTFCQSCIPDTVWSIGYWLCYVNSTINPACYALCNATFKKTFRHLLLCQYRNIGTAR
# Outline: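 assay system = HEK293 cells with M4 receptor and GIRK channels | medium = pH 7.3 thallium assay buffer | doses = 10 µM final, single point | timing = cells overnight at 37 °C, BTC-AM loading 1 h, reads 2 min total | signal = BTC-AM fluorescence, 1 Hz kinetic reads | read-out = post-addition slope, 15–24 s, of baseline-normalized fluorescence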
# [7] = inhibitors of Sendai virus-induced IRF3 signaling, primary screen, TLR/RLR signaling modifier project, cell-based, Sendai virus stimulus, luciferase, 10K MLSCN set (AID 602276;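 active = inhibition at or above 50% at 10 µM; inactive = inhibition below 50%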;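 also: firefly luciferase from ISG56 promoter only with Renilla not read in this screen; 0% = Sendai virus plus DMSO and 100% = medium plus DMSO without virus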); conditions: HEK293 RL24 IRF3 luciferase reporter, at 10 µM, stronger effect = higher value
# [8] = inhibitors of poly I:C-induced TLR3 signaling, primary screen, cell-based, poly I:C stimulus, luciferase, 10K MLSCN set (AID 602277;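 active = inhibition of the reporter signal at or above 50%; inactive = inhibition below 50%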); conditions: HEK293-TLR3 RL24 IRF3 luciferase reporter, at 10 µM, stronger effect = higher value
Structure (SMILES),cell count [1],inhibition [1],inhibition of aggregation [2],nuclei count [2],inhibition [3],nuclei count [3],fluorescence slope [4],NADPH fluorescence slope [5],fluorescence slope [6],inhibition [7],inhibition [8]
COc1ccc(CCN2C(=O)C3C4C=CC(C4)C3C2=O)cc1OC (centres undefined),493,-3.8% (inactive),2.1% (inactive),105%,-4.2% (inactive),99.7%,-0.451 (inactive),-4e-05 (inactive),0.00653 (inactive),10.2% (inactive),12.7% (inactive)
CN(CC(=O)N1CCN(c2ccccn2)CC1)S(=O)(=O)c1ccc2ccccc2c1,395,0.9% (inactive),1.9% (inactive),115%,-109% (inactive),119%,-0.478 (inactive),-7e-05 (inactive),0.00469 (inactive),4.05% (inactive),4.08% (inactive)
C=CCn1c(SCC(=O)NCC2CCCO2)nnc1C1CCCCC1 (centres undefined),354,-4.5% (inactive),-6% (inactive),110%,-33% (inactive),113%,-0.573 (inactive),-2.9e-05 (inactive),0.00592 (inactive),11.2% (inactive),17.5% (inactive)
Cc1cc(C)cc(OCCCC(=O)O)c1,254,9.4% (inactive),12.3% (inactive),118%,-45% (inactive),94.2%,-0.531 (inactive),-4.2e-05 (inactive),0.00463 (inactive),-0.0954% (inactive),17.4% (inactive)
CN1CCN(C(=O)CCC(=O)c2ccc(F)cc2)CC1,478,3.9% (inactive),-7.4% (inactive),122%,-2.6% (inactive),97.1%,-0.444 (inactive),5.6e-05 (inactive),0.00581 (inactive),5.42% (inactive),11.9% (inactive)
CC(=O)Nc1ccc(Cl)cc1C(=O)O,236,1.3% (inactive),-13.3% (inactive),74.7%,35.3% (inactive),74.6%,-0.519 (inactive),8e-06 (inactive),0.00503 (inactive),20.8% (inactive),16.7% (inactive)
CCCn1cnc2c(c1=O)c1nc3ccccc3nc1n2Cc1ccccc1OC,499,-7.5% (inactive),4.9% (inactive),95%,-68.4% (inactive),130%,-0.483 (inactive),-1.8e-05 (inactive),0.00653 (inactive),-9.22% (inactive),101% (active)
CCOC(=O)c1[nH]c(C)c(C(=O)N(C)C)c1C,684,-10.9% (inactive),14.5% (inactive),111%,-68% (inactive),106%,-0.465 (inactive),-1.4e-05 (inactive),0.00674 (inactive),-36.1% (inactive),99.3% (active)
Cc1cccc2cc(CN(Cc3nnnn3Cc3ccco3)C3CCCC3)c3nnnn3c12,719,-2.8% (inactive),4.4% (inactive),113%,-14% (inactive),116%,-0.451 (inactive),3.4e-05 (inactive),0.00551 (inactive),9.99% (inactive),13% (inactive)
Cc1c(Cc2ccccc2)sc(N)c1C(N)=O,335,-13% (inactive),-0.8% (inactive),115%,-32.2% (inactive),113%,-0.574 (inactive),-2.6e-06 (inactive),0.00569 (inactive),9.38% (inactive),10.8% (inactive)
O=C(COc1nnc2ccccn12)N1CCN(S(=O)(=O)c2ccccc2)CC1,691,-3.3% (inactive),-29.7% (inactive),95.4%,-18.1% (inactive),122%,-0.405 (inactive),-9.3e-05 (inactive),0.00653 (inactive),-12.4% (inactive),98.8% (active)
COC(=O)c1[nH]c2cc(OC)ccc2c1NC(=O)CCN1CCCCC1,290,10.8% (inactive),-12.7% (inactive),70.3%,-82.1% (inactive),164%,-0.55 (inactive),-5.4e-05 (inactive),0.0032 (inactive),-3.43% (inactive),3.78% (inactive)
COCCN(C(=O)Cn1nnc2ccccc21)C(C(=O)NC1CCCC1)c1cc(OC)ccc1OC (centres undefined),323,9% (inactive),7.8% (inactive),105%,-246% (inactive),112%,-0.491 (inactive),0.0001 (inactive),0.00575 (inactive),2.22% (inactive),8.36% (inactive)
COc1ccc2c(-c3cccnc3)cc(=O)[nH]c2c1,363,4.3% (inactive),-5.5% (inactive),84.5%,36.3% (inactive),79.4%,-0.39 (inactive),-9.1e-05 (inactive),0.00553 (inactive),13.4% (inactive),26.1% (inactive)
